A short description of data set [1]: Retention time in human plasma treated with 1 uM (S)-5-guanidino-2-((S)-1-((6S,15S,18R)-1,6,15-triamino-18-(2-aminoethyl)-1-imino-9,16-dioxo-2,8,10,17-tetraazanonadecane)-2,3-dihydro-1H-pyrrole-2-carboxamido)pentanoic acid at 1 uM after 96 hrs by LC-MS analysis. The data set is classed as ADME, cell-free. The method in brief:
(§1)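 Compounds incubated in human plasma at 37 °C; aliquots withdrawn at selected time intervals up to 96 h and analysed by RP-HPLC and LC-MS to follow parent loss and the fragments formed.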

In another data set the target is Neuropilin-1 (Homo sapiens, UniProt O14786). Description: Inhibition of biotinylated human VEGF-A165 binding to recombinant human NRP1 receptor after 2 hrs by chemiluminescence analysis relative to control. The method in brief:
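ELISA-like competition format with chemiluminescent read-out of VEGF-A165 bound to NRP-1 in the presence of test peptidomimetic.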

Data set [2] can be described thus: Retention time in human plasma treated with 1 uM (S)-2-((S)-1-((S)-1-((S)-2-amino-6-(3-((S)-2-amino-5-guanidinopentyl)ureido)hexanoyl)pyrrolidine-2-carbonyl)pyrrolidine-2-carboxamido)-5-guanidinopentanoic acid at 1 uM after 96 hrs by LC-MS analysis. The format is ADME, cell-free. The method in brief:
as §1

Data set [3] in a line: Metabolic stability in human plasma assessed as compound remaining at 1 uM after 96 hrs by RP-HPLC and LC-MS analysis relative to control. The note with it: read-out: Stability. The format is ADME, cell-free. Put shortly:
as §1

Data set [4] in a line: Drug metabolism in human plasma assessed as (S)-2-amino-6-(3-((S)-2-amino-5-guanidinopentyl)ureido)hexanoic acid metabolite formation at 1 uM after 96 hrs by LC-MS analysis. The data set is classed as ADME, cell-free. The method in brief:
as §1

The nature of data set [5]: Stability in human plasma assessed as enzymatic cleavage of Lys(epsilon)-Arg(U) bond at 1 uM after 96 hrs by LC-MS analysis. The data set is classed as ADME, cell-free. Put shortly: as §1

pIC50: −log10 of the molar value. Numbered stars: 1 amine (or outer) side, 2 acyl side, 3 side chain; on linkers, the order of the positions; unused ones are H or OH. Square brackets hold non-standard residues; d marks the D form. Side chains are listed from the residue outwards. Peptide text beside a SMILES is read from it. * marks the point of attachment. X1 = N=C(N)NCCC[C@H](N)CN*; ΔPro = O=C(O)[C@@H]1C=CCN1; Dab = NCC[C@H](N)C(=O)O; CO = O=C([*:1])[*:2]

Sequence of Neuropilin-1 (O14786 whole entry): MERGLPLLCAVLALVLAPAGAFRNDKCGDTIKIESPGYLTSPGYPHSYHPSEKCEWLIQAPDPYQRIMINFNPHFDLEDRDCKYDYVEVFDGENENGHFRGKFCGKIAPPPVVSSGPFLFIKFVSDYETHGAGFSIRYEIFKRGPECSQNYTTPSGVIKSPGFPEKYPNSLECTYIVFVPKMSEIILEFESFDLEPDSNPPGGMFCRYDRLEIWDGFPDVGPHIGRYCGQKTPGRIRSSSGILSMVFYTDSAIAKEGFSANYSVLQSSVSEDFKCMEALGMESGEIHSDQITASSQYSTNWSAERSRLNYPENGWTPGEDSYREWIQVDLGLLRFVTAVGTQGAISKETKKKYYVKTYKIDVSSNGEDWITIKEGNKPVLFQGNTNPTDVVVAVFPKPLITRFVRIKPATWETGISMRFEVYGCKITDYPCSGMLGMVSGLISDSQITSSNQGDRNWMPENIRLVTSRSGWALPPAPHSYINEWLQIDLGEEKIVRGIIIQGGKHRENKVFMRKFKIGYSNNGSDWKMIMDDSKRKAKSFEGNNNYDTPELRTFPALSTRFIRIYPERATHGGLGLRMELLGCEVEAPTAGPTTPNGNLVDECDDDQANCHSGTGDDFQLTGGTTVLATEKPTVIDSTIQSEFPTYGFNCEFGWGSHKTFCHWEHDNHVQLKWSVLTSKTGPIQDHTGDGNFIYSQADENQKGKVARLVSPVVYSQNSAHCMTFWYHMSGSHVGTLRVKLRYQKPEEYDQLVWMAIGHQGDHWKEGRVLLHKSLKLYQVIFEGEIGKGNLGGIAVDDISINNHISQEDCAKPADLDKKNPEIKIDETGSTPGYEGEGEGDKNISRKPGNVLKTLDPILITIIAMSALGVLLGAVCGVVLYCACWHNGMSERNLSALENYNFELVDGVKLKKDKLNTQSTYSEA

Consider `N=C(N)NCCC[C@H](N)CNC(=O)NCCCC[C@H](N)C(=O)N[C@@H](CCN)C(=O)N1CC=C[C@H]1C(=O)O`, for which the Retention_time in data set [1] came out at 9.02 min. For `N=C(N)NCCC[C@H](N)CNC(=O)NCCCC[C@H](N)C(=O)N[C@H](CCN)C(=O)N1CC[C@H]1C(=O)N[C@@H](CCCNC(=N)N)C(=O)O`, the pIC50 on Neuropilin-1 was 4.59.

Regarding `N=C(N)NCCC[C@H](N)CNC(=O)NCCCC[C@H](N)C(=O)O`, the results for the Retention_time in data set [2] and in data set [1] were 3 min and 2.92 min, respectively. `N=C(N)NCCC[C@H](N)CNC(=O)NCCCC[C@H](N)C(=O)N[C@H](CCN)C(=O)N1C2CCCCC2C[C@H]1C(=O)N[C@@H](CCCNC(=N)N)C(=O)O` (stereo not given in full): the negative-log IC50 (pIC50) on Neuropilin-1 was 5.27. Regarding `N=C(N)NCCC[C@H](N)CNC(=O)NCCCC[C@H](N)C(=O)N1CCC[C@H]1C(=O)N1CCC[C@H]1C(=O)N[C@@H](CCCNC(=N)N)C(=O)O` (H-K([CO-X1])PPR-OH), the remaining at 96 h, 1 µM in data set [3] lay in the range of 40 to 45%. Besides, the Drug metabolism result in data set [4] was “Metabolite_Detected”. Also, the Stability entry in data set [5] is reported as “Stable”. The negative logarithm of the IC50 (pIC50) on Neuropilin-1 is 5.11.

As for `N=C(N)NCCC[C@H](NC(=O)[C@@H]1C=CCN1C(=O)[C@@H](N)CCN)C(=O)O` (H-[Dab]-[ΔPro]-Arg-OH), the Retention_time in data set [1] is given as 0.98 min.

Source of the values: ChEMBL document CHEMBL4346745, “Urea moiety as amide bond mimetic in peptide-like inhibitors of VEGF-A165/NRP-1 complex” (Bioorg Med Chem Lett, 2019).
